Source: ChEMBL document CHEMBL1926596, “Synthesis and antimalarial evaluation of novel isocryptolepine derivatives” (Bioorg Med Chem, 2011)
pIC50: −log10 of the molar value. Counter-ions that a name gives are not always drawn.

Assays:
Plasmodium falciparum [1] = assay: Antimalarial activity against chloroquine-sensitive Plasmodium falciparum 3D7 infected in human erythrocytes assessed as inhibition of [3H]hypoxanthine incorporation after 48 hrs by beta liquid scintillation counting method; type: functional, organism-based
In short: (§1)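 Hydrochloride salts, from DMSO/water stocks (final DMSO <0.05%), added in triplicate to parasites cultured in RPMI 1640 HEPES with L-glutamine, gentamicin, hypoxanthine and 10% pooled human plasma at 37 °C under 3–9% oxygen. Radiolabel was added, then 48 h incubation, freeze-thaw, filtermat harvest and scintillation counting. Uninfected and infected drug-free controls were included. IC50 came from nonlinear regression of log-dose–response curves, with at least 3 separate runs.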

Plasmodium falciparum [2] = assay: Antimalarial activity against chloroquine-resistant Plasmodium falciparum W2mef infected in human erythrocytes assessed as inhibition of [3H]hypoxanthine incorporation after 48 hrs by beta liquid scintillation counting method; type: functional, organism-based; in short: as §1
[3] = Selectivity index, ratio of IC50 for mouse 3T3 cells to IC50 for chloroquine-resistant Plasmodium falciparum W2mef; type: toxicity, cell-based, NIH3T3; settings: read-out: Ratio IC50
In short: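 The ratio uses the W2mef antiplasmodial IC50 and the IC50 in 3T3 mouse embryonic fibroblasts. Cells were seeded 24 h earlier at 7500/well on 1% gelatine, 37 °C, 5% CO2. Serial dilutions were added in quadruplicate with a vehicle control for 48 h. MTT (1 mg/mL, 60 min, 37 °C) was solubilised in DMSO and read at 595 nm. IC50 came from nonlinear regression after DMSO correction, with at least 3 runs.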

NIH3T3 = assay: Cytotoxicity against mouse 3T3 cells after 48 hrs by MTT assay; type: cell-based; settings: NIH3T3, 48 h
In short: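 Cells seeded at 7500 per well on 1% gelatine-coated plates 24 h before testing (37 °C, 5% CO2, humidified). Test agents given as hydrochloride salts in DMSO/water stocks, diluted in RPMI, serially diluted, added in quadruplicate, with vehicle and drug-free controls. After 48 h, MTT (1 mg/mL in RPMI) for 60 min, DMSO solubilisation, absorbance 595 nm. At least three separate runs; IC50 by non-linear regression after DMSO correction.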

Plasmodium falciparum [4] = assay: Antimalarial activity against Plasmodium falciparum K1; type: functional, organism-based

Compound: Cn1cc2c3ccccc3nc-2c2ccc(Cl)cc21
- pIC50 (Plasmodium falciparum [1]): 6.89
- pIC50 (Plasmodium falciparum [2]): 6.50
- selectivity ratio [3]: 7.3
- pIC50 (NIH3T3): 5.65

Compound: Cc1ccc2c3cn(C)c4ccccc4c-3nc2c1
- pIC50 (Plasmodium falciparum [1]): 6.35
- pIC50 (Plasmodium falciparum [2]): 6.12
- selectivity ratio [3]: 2.7
- pIC50 (NIH3T3): 5.68

Compound: Cn1cc2c3cc(Br)ccc3nc-2c2ccccc21
- pIC50 (Plasmodium falciparum [1]): 7.07
- pIC50 (Plasmodium falciparum [2]): 6.74
- selectivity ratio [3]: 11
- pIC50 (NIH3T3): 5.71

Compound: Cn1cc2c3cc(Br)ccc3nc-2c2cc(Cl)ccc21
- pIC50 (Plasmodium falciparum [1]): 7.24
- pIC50 (Plasmodium falciparum [2]): 7.07
- selectivity ratio [3]: 106
- pIC50 (NIH3T3): 5.05

Compound: Cn1cc2c3cc(Br)ccc3nc-2c2cc(Br)ccc21
- pIC50 (Plasmodium falciparum [1]): 6.90
- pIC50 (Plasmodium falciparum [2]): 6.95
- selectivity ratio [3]: 23
- pIC50 (NIH3T3): 5.59

Compound: Cn1cc2c3cc(Br)ccc3nc-2c2ccc(Cl)cc21
- pIC50 (Plasmodium falciparum [1]): 7.30
- pIC50 (Plasmodium falciparum [2]): 7.00
- selectivity ratio [3]: 26
- pIC50 (NIH3T3): 5.58

Compound: Cc1cc2nc3c4ccccc4n(C)cc-3c2cc1Br
- pIC50 (Plasmodium falciparum [1]): 7.21
- pIC50 (Plasmodium falciparum [2]): 6.88
- selectivity ratio [3]: 19
- pIC50 (NIH3T3): 5.60

Compound: Cn1cc2c3cc(Cl)ccc3nc-2c2ccccc21
- pIC50 (Plasmodium falciparum [1]): 6.93
- pIC50 (Plasmodium falciparum [2]): 6.66
- selectivity ratio [3]: 9.6
- pIC50 (NIH3T3): 5.68

Compound: Cn1c2c3cc(Br)ccc3nc-2cc2cc(Br)ccc21
- pIC50 (Plasmodium falciparum [4]): 7.31

Compound: CCN(CC)CCCC(C)Nc1ccnc2cc(Cl)ccc12 (centres undefined) [CHLOROQUINE]
- pIC50 (NIH3T3): 4.14

Compound: Cn1cc2c3ccccc3nc-2c2ccccc21 [ISOCRYPTOLEPINE HYDROCHLORIDE]
- pIC50 (Plasmodium falciparum [1]): 6.18
- pIC50 (Plasmodium falciparum [2]): 5.93
- selectivity ratio [3]: 1.9
- pIC50 (NIH3T3): 5.66

Compound: CCCCN(CCCC)CC(O)c1cc(Cl)cc2c1-c1ccc(Cl)cc1/C2=C/c1ccc(Cl)cc1 (centres undefined) [LUMEFANTRINE]
- pIC50 (Plasmodium falciparum [2]): 7.25
